Test results published in ChEMBL document CHEMBL1151801, “Synthesis of new indeno[1,2-e]pyrimido[4,5-b][1,4]diazepine-5,11-diones as potential antitumor agents” (2008).
Calls of active or inactive are those of the source.

Tests used:
CAKI-1 = assay: Antitumor activity against human Caki1 cells after 48 hrs by SRB assay; assay type: functional; settings: CAKI-1, 48 h
Method in brief: (§1)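 NCI in vitro human tumor cell line screen. Cells were exposed continuously to compound for 48 h at five concentration levels (100, 10, 1.0, 0.1 and 0.01). Growth was estimated by sulforhodamine B protein staining. GI50 is the concentration giving a 50% reduction in net protein increase relative to control cells over the incubation.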

A498 = assay: Antitumor activity against human A498 cells after 48 hrs by SRB assay; assay type: functional; settings: A498, 48 h; method in brief: as §1
786-0 = assay: Antitumor activity against human 786-0 cells after 48 hrs by SRB assay; assay type: functional; settings: 786-0, 48 h; method in brief: as §1
SK-OV-3 = assay: Antitumor activity against human SKOV3 cells after 48 hrs by SRB assay; assay type: functional; settings: SK-OV-3, 48 h; method in brief: as §1
OVCAR-8 = assay: Antitumor activity against human OVCAR8 cells after 48 hrs by SRB assay; assay type: functional; settings: OVCAR-8, 48 h; method in brief: as §1
OVCAR-3 = assay: Antitumor activity against human OVCAR-3 cells after 48 hrs by SRB assay; assay type: functional; settings: OVCAR-3, 48 h; method in brief: as §1
IGROV-1 = assay: Antitumor activity against human IGROV1 cells after 48 hrs by SRB assay; assay type: functional; settings: IGROV-1, 48 h; method in brief: as §1
U-251 = assay: Antitumor activity against human U251 cells after 48 hrs by SRB assay; assay type: functional; settings: U-251, 48 h
Method in brief: (§2)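 NCI in vitro human tumor cell line screen. Continuous 48 h drug exposure at five concentrations (100, 10, 1.0, 0.1 and 0.01 µM). Cell growth estimated by sulforhodamine B protein staining. GI50 defined as the concentration giving 50% reduction in net protein increase versus control cells over the incubation.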

SNB-75 = assay: Antitumor activity against human SNB75 cells after 48 hrs by SRB assay; assay type: functional; settings: SNB-75, 48 h; method in brief: as §1
SF-539 = assay: Antitumor activity against human SF539 cells after 48 hrs by SRB assay; assay type: functional; settings: SF-539, 48 h; method in brief: as §1
ACHN = assay: Antitumor activity against human ACHN cells after 48 hrs by SRB assay; assay type: functional; method in brief: as §1
SF-268 = assay: Antitumor activity against human SF268 cells after 48 hrs by SRB assay; assay type: functional; settings: SF-268, 48 h; method in brief: as §1
SW-620 = assay: Antitumor activity against human SW620 cells after 48 hrs by SRB assay; assay type: functional; settings: SW-620, 48 h; method in brief: as §2
KM12 = assay: Antitumor activity against human KM12 cells after 48 hrs by SRB assay; assay type: functional; settings: KM12, 48 h; method in brief: as §1
HCT-15 = assay: Antitumor activity against human HCT15 cells after 48 hrs by SRB assay; assay type: functional; settings: HCT-15, 48 h; method in brief: as §1
HCC 2998 = assay: Antitumor activity against human HCC2998 cells after 48 hrs by SRB assay; assay type: functional; settings: HCC 2998, 48 h; method in brief: as §1
COLO 205 = assay: Antitumor activity against human COLO205 cells after 48 hrs by SRB assay; assay type: functional; settings: COLO 205, 48 h; method in brief: as §1
NCI-H522 = assay: Antitumor activity against human NCI-H522 cells after 48 hrs by SRB assay; assay type: functional; settings: NCI-H522, 48 h; method in brief: as §1
NCI-H460 = assay: Antitumor activity against human NCI-H460 cells after 48 hrs by SRB assay; assay type: functional; settings: NCI-H460, 48 h; method in brief: as §1
NCI-H322M = assay: Antitumor activity against human NCI-H322M cells after 48 hrs by SRB assay; assay type: functional; method in brief: as §1
NCI-H23 = assay: Antitumor activity against human NCI-H23 cells after 48 hrs by SRB assay; assay type: functional; settings: NCI-H23, 48 h; method in brief: as §1
NCI-H226 = assay: Antitumor activity against human NCI-H226 cells after 48 hrs by SRB assay; assay type: functional; settings: NCI-H226, 48 h; method in brief: as §1
HOP-62 = assay: Antitumor activity against human HOP62 cells after 48 hrs by SRB assay; assay type: functional; settings: HOP-62, 48 h; method in brief: as §1
EKVX = assay: Antitumor activity against human EKVX cells after 48 hrs by SRB assay; assay type: functional; method in brief: as §1
A549 = assay: Antitumor activity against human A549 cells after 48 hrs by SRB assay; assay type: functional; settings: A549, 48 h; method in brief: as §1
SR = assay: Antitumor activity against human SR cells after 48 hrs by SRB assay; assay type: functional; method in brief: as §1
[1] = Antitumor activity against human […] cells after 48 hrs by SRB assay; assay type: functional; method in brief: as §1
MOLT-4 = assay: Antitumor activity against human MOLT4 cells after 48 hrs by SRB assay; assay type: functional; settings: MOLT-4, 48 h; method in brief: as §1
K562 = assay: Antitumor activity against human K562 cells after 48 hrs by SRB assay; assay type: functional; settings: K562, 48 h; method in brief: as §1
HL-60(TB) = assay: Antitumor activity against human HL-60(TB) cells after 48 hrs by SRB assay; assay type: functional; settings: HL-60, 48 h; method in brief: as §1
CCRF-CEM = assay: Antitumor activity against human CCRF-CEM cells after 48 hrs by SRB assay; assay type: functional; method in brief: as §1
NCI60 = assay: Antitumor activity against human NCI60 cells at 1 uM; assay type: functional, cell-based
UO-31 = assay: Antitumor activity against human UO31 cells after 48 hrs by SRB assay; assay type: functional; settings: UO-31, 48 h; method in brief: as §2
PC-3 = assay: Antitumor activity against human PC3 cells after 48 hrs by SRB assay; assay type: functional; settings: PC-3, 48 h; method in brief: as §1
DU-145 = assay: Antitumor activity against human DU145 cells after 48 hrs by SRB assay; assay type: functional; settings: DU-145, 48 h; method in brief: as §1
MCF7 = assay: Antitumor activity against human MCF7 cells after 48 hrs by SRB assay; assay type: functional; settings: MCF7, 48 h; method in brief: as §1
NCI/ADR-RES = assay: Antitumor activity against human NCI/ADR-RES cells after 48 hrs by SRB assay; assay type: functional; method in brief: as §1
[2] = Antitumor activity against human Hs 578T cells after 48 hrs by SRB assay; assay type: functional; method in brief: as §1
BT-549 = assay: Antitumor activity against human BT549 cells after 48 hrs by SRB assay; assay type: functional; settings: BT-549, 48 h; method in brief: as §1
[3] = read-out: LC50 (the source's name)

## CSc1nc2c(c(=O)[nH]1)NC1=C(C(=O)c3ccccc31)C(c1ccccc1)N2 (configuration not stated)
CAKI-1
  GI50: 2.18 µM
  LC50: > 100 µM
A498
  GI50: 2 µM
  LC50: > 100 µM
786-0
  GI50: 6.44 µM
786-0; [3]
  CC50: > 100 µM
SK-OV-3
  GI50: 7.65 µM
  LC50 (concentration killing 50% of cells): > 100 µM
OVCAR-8
  GI50: 19.1 µM
  LC50 (concentration causing 50% net cell kill): > 100 µM
OVCAR-3
  GI50: 2.12 µM
OVCAR-3; [3]
  CC50: 46.4 µM
IGROV-1
  GI50: 4.54 µM
IGROV-1; [3]
  CC50: > 100 µM
U-251
  GI50: 3.52 µM
U-251; [3]
  CC50: > 100 µM
SNB-75
  GI50: 1.27 µM
  LC50: > 100 µM
SF-539
  GI50: 2.84 µM
  LC50 (concentration killing 50% of cells): > 100 µM
ACHN
  GI50: 3.73 µM
ACHN; [3]
  CC50: > 100 µM
SF-268
  GI50: 4.55 µM
SF-268; [3]
  CC50: > 100 µM
SW-620
  GI50: 2.92 µM
  LC50: > 100 µM
KM12
  GI50: 2.27 µM
KM12; [3]
  CC50: > 100 µM
HCT-15
  GI50: 2.8 µM
  LC50 (concentration killing 50% of starting cells): > 100 µM
HCC 2998
  GI50: 6.75 µM
HCC 2998; [3]
  CC50: > 100 µM
COLO 205
  GI50: 3.53 µM
COLO 205; [3]
  CC50: > 100 µM
NCI-H522
  GI50: 1.41 µM
NCI-H522; [3]
  CC50: > 100 µM
NCI-H460
  GI50: 3.16 µM
NCI-H460; [3]
  CC50: > 100 µM
NCI-H322M
  GI50: 13.5 µM
NCI-H322M; [3]
  CC50: > 100 µM
NCI-H23
  GI50: 5.82 µM
  LC50: > 100 µM
NCI-H226
  GI50: 4.2 µM
  LC50: > 100 µM
HOP-62
  GI50: 5.37 µM
HOP-62; [3]
  CC50: > 100 µM
EKVX
  GI50: 12.8 µM
EKVX; [3]
  CC50: > 100 µM
A549
  GI50: 6.98 µM
A549; [3]
  CC50: > 100 µM
SR
  GI50: 1.51 µM
  LC50 (concentration killing 50% of cells): > 100 µM
[1]
  GI50: 3.01 µM
  LC50: > 100 µM
MOLT-4
  GI50: 5.24 µM
  LC50: > 100 µM
K562
  GI50: 1.27 µM
  LC50: > 100 µM
HL-60(TB)
  GI50: 2.51 µM
  LC50: > 100 µM
CCRF-CEM
  GI50: 5.92 µM
CCRF-CEM; [3]
  CC50: > 100 µM
NCI60
  Activity: Active
UO-31
  GI50: 5.23 µM
UO-31; [3]
  CC50: > 100 µM
PC-3
  GI50: 3.64 µM
PC-3; [3]
  CC50: > 100 µM
DU-145
  GI50: 13.4 µM
DU-145; [3]
  CC50: > 100 µM
MCF7
  GI50: 2.4 µM
  LC50 (concentration causing 50% net cell kill): > 100 µM
NCI/ADR-RES
  GI50: 4.54 µM
  LC50: > 100 µM
[2]
  GI50: 2.1 µM
[2]; [3]
  CC50: > 100 µM
BT-549
  GI50: 5.35 µM
BT-549; [3]
  CC50: > 100 µM
